Source: ChEMBL document CHEMBL4007420, “Structural Optimization and Pharmacological Evaluation of Inhibitors Targeting Dual-Specificity Tyrosine Phosphorylation-Regulated Kinases (DYRK) and CDC-like kinases (CLK) in Glioblastoma” (J Med Chem, 2017)
The source made the active and inactive calls. The rule behind the calls is not given here.

Assays:
[1] = target: T1, Dual specificity tyrosine-phosphorylation-regulated kinase 2 (Homo sapiens, UniProt Q92630); assay: Inhibition of DYRK2 (unknown origin) using woodtide as substrate after 40 mins in presence of [gamma-33P]ATP by microbeta scintillation counting
T1 sequence (Q92630 whole entry): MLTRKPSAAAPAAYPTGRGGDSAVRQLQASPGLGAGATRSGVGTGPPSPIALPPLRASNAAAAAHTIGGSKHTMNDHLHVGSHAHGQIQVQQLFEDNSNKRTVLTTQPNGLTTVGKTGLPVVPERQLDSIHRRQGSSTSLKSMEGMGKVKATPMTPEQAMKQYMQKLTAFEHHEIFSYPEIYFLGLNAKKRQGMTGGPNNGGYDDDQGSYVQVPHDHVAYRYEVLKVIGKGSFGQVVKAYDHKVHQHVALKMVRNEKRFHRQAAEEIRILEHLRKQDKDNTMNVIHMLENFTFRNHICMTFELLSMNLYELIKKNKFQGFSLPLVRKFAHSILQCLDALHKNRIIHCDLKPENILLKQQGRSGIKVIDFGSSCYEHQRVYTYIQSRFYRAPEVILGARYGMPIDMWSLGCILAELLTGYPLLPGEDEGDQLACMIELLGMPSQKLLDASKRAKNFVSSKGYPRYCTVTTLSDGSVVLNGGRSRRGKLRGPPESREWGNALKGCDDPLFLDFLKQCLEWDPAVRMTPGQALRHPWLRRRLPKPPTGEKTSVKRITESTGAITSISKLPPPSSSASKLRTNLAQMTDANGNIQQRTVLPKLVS

[2] = target: Dual specificity tyrosine-phosphorylation-regulated kinase 1A (Homo sapiens, UniProt Q13627); assay: Inhibition of DYRK1A (unknown origin) using woodtide as substrate after 10 mins in presence of [gamma-33P]ATP by microbeta scintillation counting
[3] = target: Dual specificity tyrosine-phosphorylation-regulated kinase 1B (Homo sapiens, UniProt Q9Y463); assay: Inhibition of DYRK1B (unknown origin) using woodtide as substrate after 40 mins in presence of [gamma-33P]ATP by microbeta scintillation counting
[4] = target: Dual specificity protein kinase CLK1 (Homo sapiens, UniProt P49759); assay: Inhibition of CLK1 (unknown origin) using KKGRSRSRSRSRSR as substrate after 40 mins in presence of [gamma-33P]ATP by microbeta scintillation counting
Outline: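 CLK1 was assayed with RS peptide substrate at 100 µM ATP.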

[5] = Cytotoxicity against patient-derived RN1 cells assessed as reduction in cell viability after 3 days by Alamar blue assay; type: functional, cell-based; details: Homo sapiens, RN1, 72 h
Outline: (§1)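 The patient-derived glioblastoma lines were grown as stem cells under defined conditions to keep the phenotype and genotype of the resected tumours. Viability after treatment was read with Alamar blue.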

[6] = Cytotoxicity against patient-derived WK1 cells assessed as reduction in cell viability after 5 days by Alamar blue assay; type: functional, cell-based; details: Homo sapiens, WK1, 120 h; outline: as §1
[7] = Cytotoxicity against patient-derived JK2 cells assessed as reduction in cell viability after 3 days by Alamar blue assay; type: functional, cell-based; details: Homo sapiens, JK2, 72 h; outline: as §1
[8] = Cytotoxicity against patient-derived SJH1 cells assessed as reduction in cell viability after 3 days by Alamar blue assay; type: functional, cell-based; details: Homo sapiens, SJH1, 72 h; outline: as §1
[9] = tested on: A 172; assay: Cytotoxicity against human A172 cells assessed as reduction in cell viability after 3 days by Alamar blue assay; type: functional, cell-based; details: A 172, 72 h
[10] = tested on: U-251; assay: Cytotoxicity against human U251 cells assessed as reduction in cell viability after 3 days by Alamar blue assay; type: functional, cell-based; details: U-251, 72 h
[11] = (§2) Anticlonogenic activity against patient-derived RN1 cells after 10 to 12 days by toluidine blue staining based assay; type: functional, cell-based, Homo sapiens
Outline: (§3)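 Cells were exposed to compound for 10 days, then colonies were fixed, stained with Toluidine Blue and counted. […] Values are mean ± SEM of 3 independent experiments, each in duplicate, with one-way ANOVA and Dunnett's test against vehicle.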

[12] = tested on: RN1; assay: as §2; type: functional, cell-based; details: Homo sapiens; outline: as §3
[13] = species: Homo sapiens; assay: Inhibition of tubulin (unknown origin) polymerization
[14] = tested on: U-251; assay: Antimigratory activity in human U251 cells assessed as velocity of migration at 1 uM measured up to 20 hrs by wound scratch assay (reference value: 2159 to 2653 micrometer/hr); type: functional
Outline: (§4)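 Wound-healing migration assay: cell movement across the wound is measured as velocity (µm/h). Compounds were tested at 0, 1.0, 5.0 and 10.0 µM. Values are mean ± SEM of 3 independent experiments.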

[15] = tested on: U-251; assay: Antimigratory activity in human U251 cells assessed as velocity of migration at 5 uM measured up to 20 hrs by wound scratch assay (reference value: 2159 to 2653 micrometer/hr); type: functional; outline: as §4
[16] = tested on: U-251; assay: Antimigratory activity in human U251 cells assessed as velocity of migration at 10 uM measured up to 20 hrs by wound scratch assay (reference value: 2159 to 2653 micrometer/hr); type: functional; outline: as §4
[17] = tested on: U-251; assay: Antiinvasive activity in human U251 cells assessed as velocity of invasion at 1 uM measured up to 20 hrs by matrigel assay (reference value: 1151 to 1710 micrometer/hr); type: functional
[18] = tested on: U-251; assay: Antiinvasive activity in human U251 cells assessed as velocity of invasion at 5 uM measured up to 20 hrs by matrigel assay (reference value: 1151 to 1710 micrometer/hr); type: functional
[19] = tested on: U-251; assay: Antiinvasive activity in human U251 cells assessed as velocity of invasion at 10 uM measured up to 20 hrs by matrigel assay (reference value: 1151 to 1710 micrometer/hr); type: functional
[20] = tested on: A 172; assay: Antimigratory activity in human A172 cells assessed as velocity of migration at 1 uM measured up to 20 hrs by wound scratch assay (reference value: 2650 to 3123 micrometer/hr); type: functional; outline: as §4
[21] = tested on: A 172; assay: Antimigratory activity in human A172 cells assessed as velocity of migration at 5 uM measured up to 20 hrs by wound scratch assay (reference value: 2650 to 3123 micrometer/hr); type: functional; outline: as §4
[22] = tested on: A 172; assay: Antimigratory activity in human A172 cells assessed as velocity of migration at 10 uM measured up to 20 hrs by wound scratch assay (reference value: 2650 to 3123 micrometer/hr); type: functional; outline: as §4
[23] = tested on: A 172; assay: Antiinvasive activity in human A172 cells assessed as velocity of invasion at 1 uM measured up to 20 hrs by matrigel assay (reference value: 2659 to 3047 micrometer/hr); type: functional
[24] = tested on: A 172; assay: Antiinvasive activity in human A172 cells assessed as velocity of invasion at 5 uM measured up to 20 hrs by matrigel assay (reference value: 2659 to 3047 micrometer/hr); type: functional
[25] = tested on: A 172; assay: Antiinvasive activity in human A172 cells assessed as velocity of invasion at 10 uM measured up to 20 hrs by matrigel assay (reference value: 2659 to 3047 micrometer/hr); type: functional
[26] = Antimigratory activity in patient-derived RN1 cells assessed as velocity of migration at 1 uM measured up to 20 hrs by wound scratch assay (reference value: 937 to 1174 micrometer/hr); type: functional, Homo sapiens; outline: as §4
[27] = Antimigratory activity in patient-derived RN1 cells assessed as velocity of migration at 5 uM measured up to 20 hrs by wound scratch assay (reference value: 937 to 1174 micrometer/hr); type: functional, Homo sapiens; outline: as §4
[28] = Antimigratory activity in patient-derived RN1 cells assessed as velocity of migration at 10 uM measured up to 20 hrs by wound scratch assay (reference value: 937 to 1174 micrometer/hr); type: functional, Homo sapiens; outline: as §4
[29] = target: T2, Dual specificity tyrosine-phosphorylation-regulated kinase 3 (Homo sapiens, UniProt O43781); assay: Inhibition of full-length recombinant human GST-tagged DYRK3 expressed in Escherichia coli using woodtide as substrate after 30 mins in presence of [gamma-33P]ATP
T2 sequence (O43781 whole entry): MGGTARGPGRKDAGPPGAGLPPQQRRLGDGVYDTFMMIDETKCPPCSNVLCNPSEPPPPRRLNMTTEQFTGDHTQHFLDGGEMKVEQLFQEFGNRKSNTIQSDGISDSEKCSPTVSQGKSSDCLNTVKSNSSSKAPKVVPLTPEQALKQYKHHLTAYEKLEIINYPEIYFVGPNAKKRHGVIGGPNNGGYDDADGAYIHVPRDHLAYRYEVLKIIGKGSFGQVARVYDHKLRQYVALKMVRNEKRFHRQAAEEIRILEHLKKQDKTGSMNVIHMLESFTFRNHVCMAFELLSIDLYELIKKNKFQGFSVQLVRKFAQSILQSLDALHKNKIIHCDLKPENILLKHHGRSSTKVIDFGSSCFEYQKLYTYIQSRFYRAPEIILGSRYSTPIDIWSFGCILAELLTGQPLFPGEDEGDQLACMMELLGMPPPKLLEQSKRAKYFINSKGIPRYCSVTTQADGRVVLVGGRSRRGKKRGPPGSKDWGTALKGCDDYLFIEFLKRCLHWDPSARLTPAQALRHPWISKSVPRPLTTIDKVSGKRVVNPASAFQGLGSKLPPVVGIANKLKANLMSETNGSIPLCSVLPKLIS

[30] = target: T3, Dual specificity tyrosine-phosphorylation-regulated kinase 4 (Homo sapiens, UniProt Q9NR20); assay: Inhibition of full-length recombinant human GST-tagged DYRK4 expressed in baculovirus infected insect cells using DYRKtide as substrate after 5 mins in presence of [gamma-33P]ATP by liquid scintillation counting
T3 sequence (Q9NR20 whole entry): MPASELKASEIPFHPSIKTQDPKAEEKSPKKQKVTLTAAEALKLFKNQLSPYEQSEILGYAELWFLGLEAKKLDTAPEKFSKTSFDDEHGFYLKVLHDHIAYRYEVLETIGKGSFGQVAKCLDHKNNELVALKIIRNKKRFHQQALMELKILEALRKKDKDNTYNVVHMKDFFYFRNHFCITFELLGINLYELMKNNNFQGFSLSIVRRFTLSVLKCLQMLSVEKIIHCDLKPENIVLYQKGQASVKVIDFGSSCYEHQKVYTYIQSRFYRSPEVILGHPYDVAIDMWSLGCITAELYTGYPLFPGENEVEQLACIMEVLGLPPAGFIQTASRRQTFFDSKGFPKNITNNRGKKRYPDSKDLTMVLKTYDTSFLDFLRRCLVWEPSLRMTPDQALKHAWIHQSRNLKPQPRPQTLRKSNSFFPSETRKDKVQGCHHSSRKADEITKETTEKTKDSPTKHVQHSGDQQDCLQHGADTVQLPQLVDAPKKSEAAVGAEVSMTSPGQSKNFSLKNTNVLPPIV

Chain of Dual specificity tyrosine-phosphorylation-regulated kinase 1B (Q9Y463 whole entry): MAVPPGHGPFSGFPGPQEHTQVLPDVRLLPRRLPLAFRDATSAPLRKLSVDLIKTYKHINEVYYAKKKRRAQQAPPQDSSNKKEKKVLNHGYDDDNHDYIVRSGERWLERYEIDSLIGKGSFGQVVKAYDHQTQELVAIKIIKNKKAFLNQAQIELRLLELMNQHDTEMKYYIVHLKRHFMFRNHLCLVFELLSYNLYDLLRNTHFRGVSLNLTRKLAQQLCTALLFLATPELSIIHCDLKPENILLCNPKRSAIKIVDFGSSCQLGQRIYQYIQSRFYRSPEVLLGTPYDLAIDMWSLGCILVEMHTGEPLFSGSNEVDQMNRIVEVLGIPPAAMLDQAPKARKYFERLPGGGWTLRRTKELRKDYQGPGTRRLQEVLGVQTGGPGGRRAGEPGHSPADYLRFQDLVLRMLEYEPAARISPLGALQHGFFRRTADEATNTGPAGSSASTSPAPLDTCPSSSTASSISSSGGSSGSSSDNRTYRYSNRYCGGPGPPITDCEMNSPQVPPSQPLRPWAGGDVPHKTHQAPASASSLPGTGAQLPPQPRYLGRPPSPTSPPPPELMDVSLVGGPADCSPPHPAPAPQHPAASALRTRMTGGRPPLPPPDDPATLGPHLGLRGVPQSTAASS
Chain of Dual specificity protein kinase CLK1 (P49759 whole entry): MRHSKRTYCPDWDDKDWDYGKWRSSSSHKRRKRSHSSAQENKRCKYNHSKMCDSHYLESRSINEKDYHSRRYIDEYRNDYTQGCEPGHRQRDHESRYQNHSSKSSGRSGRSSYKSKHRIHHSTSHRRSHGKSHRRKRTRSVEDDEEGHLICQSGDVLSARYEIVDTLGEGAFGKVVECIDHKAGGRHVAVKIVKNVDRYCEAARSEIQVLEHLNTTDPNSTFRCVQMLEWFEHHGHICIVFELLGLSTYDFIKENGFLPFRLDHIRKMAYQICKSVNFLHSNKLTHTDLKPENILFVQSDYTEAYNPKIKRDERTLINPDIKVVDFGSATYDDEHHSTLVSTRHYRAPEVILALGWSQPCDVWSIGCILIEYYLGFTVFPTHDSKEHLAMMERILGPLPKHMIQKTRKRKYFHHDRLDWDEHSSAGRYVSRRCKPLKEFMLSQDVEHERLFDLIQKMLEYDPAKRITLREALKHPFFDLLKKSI

CC(=O)Nc1ccc(-c2cnc3[nH]cc(-c4ccc(O)cc4)c3c2)cc1
IC50 [1]: 536 nM | IC50 [2]: 6.6 nM | IC50 [3]: 38 nM | IC50 [4]: 35 nM | EC50 [5]: 2100 nM | EC50 [6]: 900 nM | EC50 [7]: 8.6 µM | EC50 [8]: 5.1 µM | EC50 [9]: 1.6 to 4.6 µM | EC50 [10]: 1.6 to 4.6 µM | EC50 [11]: 2100 nM | Activity [12]: Dose-dependent effect | inhibition [13]: inactive | Activity [14]: 1125 um/hr | Activity [15]: 173 um/hr | Activity [16]: 111 um/hr | Activity [17]: 736 um/hr | Activity [18]: 34 um/hr | Activity [19]: -118 um/hr | Activity [20]: 2891 um/hr | Activity [21]: 2296 um/hr | Activity [22]: 651 um/hr | Activity [23]: 2731 um/hr | Activity [24]: 2027 um/hr | Activity [25]: 1718 um/hr | Activity [26]: 332 um/hr | Activity [27]: 210 um/hr | Activity [28]: 196 um/hr

COc1ccc2c(c1)[nH]c1c(C)nccc12 [HARMINE]
IC50 [29]: 410 nM | IC50 [30]: 80 µM
